Here are results for two compounds from ChEMBL document CHEMBL1131139, “Synthesis and antibacterial activity of ketolides (6-O-methyl-3-oxoerythromycin derivatives): a new class of antibacterials highly potent against macrolide-resistant and -susceptible respiratory pathogens” (1998).

As usually defined, the ED50 is the midpoint of the dose-response relation. Low values mean greater potency, high ones weaker potency. As usually defined, the MIC50 is an inhibitory concentration at the 50% level, which refers to growth in some studies and to a panel of isolates in others. Read a low MIC50 as greater potency. In general, MIC90 refers to the lowest concentration that inhibits either 90% of growth or 90% of the strains tested, depending on the study. A higher MIC90 goes with weaker potency.

In brackets after ≈: the same amount, converted by molar mass.

What all share (format): functional
For assay [1], the system named is Streptococcus pneumoniae. Put plainly: In vitro inhibitory activity against Streptococcus pneumoniae (032UC1). The gist of the method:
(§1)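 Two-fold agar dilution on Mueller-Hinton agar (pH 7.4). Inoculum from overnight plate cultures suspended in Mueller-Hinton broth, adjusted to 10^9 CFU/mL, diluted 1:200 and spotted by multipoint inoculator at about 10^4 CFU/spot. Plates incubated 37 °C for 20 h. MIC taken as lowest concentration with no visible growth.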

Assay [2] deals with Staphylococcus aureus. The experiment in a line: In vitro inhibitory activity against Staphylococcus aureus (011UC4). The gist of the method:
as §1

In assay [3] the test system is Staphylococcus aureus. Put plainly: In vitro inhibitory activity against Staphylococcus aureus (EryRc 011CB20). The gist of the method: as §1
Another assay has as its system Escherichia coli. Put plainly: In vitro inhibitory activity against Escherichia coli (250 UC5). The gist of the method:
as §1

Assay [4] concerns Staphylococcus epidermidis. Put plainly: In vitro inhibitory activity against Staphylococcus epidermidis (EryRi 012GO11i). The gist of the method: as §1
For assay [5], the system named is Haemophilus influenzae. Put plainly: In vitro inhibitory activity against Haemophilus influenzae (351CB12). In outline:
as §1

Another assay relates to Streptococcus pyogenes. Put plainly: In vitro inhibitory activity against Streptococcus pyogenes (02A1UC1). In outline:
as §1

For assay [6], the system named is Haemophilus influenzae. Put plainly: In vitro inhibitory activity against Haemophilus influenzae (351HT3). In outline:
as §1

Assay [7] deals with Streptococcus pneumoniae. The experiment in a line: In vitro inhibitory activity against Streptococcus pneumoniae (EryRi 030SJ5i). The gist of the method: as §1
Assay [8] has as its system Streptococcus pneumoniae. Put plainly: In vitro inhibitory activity against Streptococcus pneumoniae (EryRc 030SJ1). The gist of the method: as §1
Assay [9] deals with Staphylococcus aureus. Put plainly: In vitro inhibitory activity against Staphylococcus aureus (EryRi 011GO25i). In outline: as §1
Assay [10] has as its system Mus musculus. Put plainly: In Vivo evaluation for its effective dose against Haemophilus influenzae (351GR1). The gist of the method:
(§2)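 Male Charles River CD1 mice, 20-22 g, 10 per dose group, infected intraperitoneally with 0.5 mL diluted overnight broth culture (physiological buffer or 5% hog mucine) at 10-100 times the minimal lethal dose. Compound suspended in carboxymethylcellulose, 0.5 mL given orally immediately and 4 h postinfection. Survival followed 8-10 days; ED50 (unitary dose protecting 50% from death) by Litchfield-Wilcoxon probit method.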

The test system of assay [11] is Haemophilus. The experiment in a line: In vitro inhibitory activity against Haemophilus AmpS (43).
Assay [12] has as its system Mus musculus. Put plainly: In Vivo evaluation for its effective dose against Haemophilus influenzae (351RD7 AmpR beta (+)). In outline:
as §2

Assay [13] has as its system Haemophilus. The experiment in a line: In vitro inhibitory activity against Haemophilus AmpR (37).
The subject of assay [14] is Mus musculus. The experiment in a line: In Vivo evaluation for its effective dose against Haemophilus influenzae (351TO19 AmpR beta (-)). In outline:
as §2

Take `CC[C@H]1OC(=O)[C@H](C)C(=O)[C@H](C)[C@@H](O[C@@H]2O[C@H](C)C[C@H](N(C)C)[C@H]2O)[C@](C)(OC)C[C@@H](C)C(=O)[C@@H](C)[C@H]2N(NCCCc3ccnc4c(OC)cccc34)C(=O)O[C@]12C`: the MIC in the assay on Streptococcus pneumoniae [1] worked out at 0.02 µg/mL (≈ 0.0242 µM); against Staphylococcus aureus [2] it was 0.04 µg/mL (≈ 0.0484 µM); against Staphylococcus aureus [3], 40 µg/mL (≈ 48.4 µM); against Escherichia coli, 40 µg/mL (≈ 48.4 µM); in [4], 0.15 µg/mL (≈ 0.181 µM); against Haemophilus influenzae [5], 1.2 µg/mL (≈ 1.45 µM). For the same compound, the MIC was 0.02 µg/mL (≈ 0.0242 µM) in the assay with Streptococcus pyogenes; 0.6 µg/mL (≈ 0.725 µM) against Haemophilus influenzae [6]; 0.15 µg/mL (≈ 0.181 µM) in the assay on Streptococcus pneumoniae [7]; 2.5 µg/mL (≈ 3.02 µM) against Streptococcus pneumoniae [8]; 0.15 µg/mL (≈ 0.181 µM) against Staphylococcus aureus [9].

For the compound `CC1(C)S[C@@H]2[C@H](NC(=O)[C@H](N)c3ccccc3)C(=O)N2[C@H]1C(=O)O` [AMPICILLIN], the ED50 in the assay with Mus musculus [10] is 5.5 mg/kg; in the assay on Mus musculus [12] it was more than 600 mg/kg; in the assay with Mus musculus [14] it was 39 mg/kg. The MIC50 in the assay on Haemophilus [11] turned out to be 0.3 µg/mL (≈ 0.859 µM); against Haemophilus [13] it was 1.2 µg/mL (≈ 3.43 µM). Also, the results for the MIC90 against Haemophilus [11] and in the assay on Haemophilus [13] were 0.6 µg/mL (≈ 1.72 µM) and 1 µg/mL (≈ 2.86 µM), respectively.
